Laboratory results published in publication PMC9939360 (Acta Pharmaceutica Sinica. B, 2022).
Like-named read-outs stand apart in the source and are kept apart here. Marks after values point to notes of the source that are not given here.

How the values were obtained:
[1] = molecular target: T1, hM4 mAChR (Homo sapiens, UniProt P08173); assay type: binding; details: for LogαACh (logarithm of the binding cooperativity factor between M4-PAMs and ACh): CHO cells stably expressing hM4, mean ± SEM
T1 sequence (P08173 1-479): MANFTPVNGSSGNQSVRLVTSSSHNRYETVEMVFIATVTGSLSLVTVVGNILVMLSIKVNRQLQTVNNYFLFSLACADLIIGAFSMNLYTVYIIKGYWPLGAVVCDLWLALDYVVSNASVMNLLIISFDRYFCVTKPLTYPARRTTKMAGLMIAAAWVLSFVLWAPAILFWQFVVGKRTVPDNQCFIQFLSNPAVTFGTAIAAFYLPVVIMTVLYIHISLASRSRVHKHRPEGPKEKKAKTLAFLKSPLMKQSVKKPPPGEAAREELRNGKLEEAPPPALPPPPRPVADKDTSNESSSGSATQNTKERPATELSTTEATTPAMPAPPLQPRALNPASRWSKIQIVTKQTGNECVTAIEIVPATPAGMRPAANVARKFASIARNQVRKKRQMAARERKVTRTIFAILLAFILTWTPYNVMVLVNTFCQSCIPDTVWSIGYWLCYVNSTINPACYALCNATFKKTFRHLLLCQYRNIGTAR
Outline: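 Intact FlpIn CHO cells stably expressing human M4 were grown in DMEM/5% FBS, plated at 20,000 per well and grown overnight at 37 °C. After PBS washes, cells were incubated with an ACh concentration series, with or without increasing test compound concentrations, plus [3H]-NMS (~0.1 nmol/L). Atropine (10 μmol/L) defined nonspecific binding. Cells were washed with ice-cold 0.9% NaCl and counted by scintillation. KB and α came from an allosteric ternary complex model fit.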

[2] = molecular target: T1, hM4 mAChR; experiment: [35S]-GTPγS binding assay with ACh, operational model of allosterism; assay type: biochemical; details: mean ± SEM; for LogβACh (logarithm of the activation cooperativity factors between ACh and M4-PAMs): determined by subtracting (α) from the (αβ) parameters; for LogαβACh (logarithm of the operational functional cooperativity factors between ACh and M4-PAMs) / Logτ (logarithm of the operational efficacy parameter of M4-PAMs as allosteric agonists): hM4 membranes
Outline: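 Membranes from FlpInCHO cells stably expressing wild-type human M4, 15 μg per assay, preincubated 60 min at 30 °C with 10 μmol/L GDP and ACh (10 nmol/L–10 mmol/L), with or without M4-PAMs (0.1–10 μmol/L). [35S]GTPγS (1 nmol/L, as added) then given for 30 min at 30 °C. Bound label collected on GF/B filters and counted by scintillation. Data fitted to an operational model of allosterism and agonism.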

[3] = system: M1, M2, M3 and M5; experiment: Tango assay, selectivity over other muscarinic subtypes; assay type: cell-based
Outline: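 HEK293 cells stably carrying a tTA-dependent luciferase reporter and a β-arrestin2–TEV fusion were kept in DMEM/10% FBS with puromycin and hygromycin B at 37 °C, 5% CO2. They were transfected, then replated on day 3 at 15,000–20,000 cells/well on poly-L-lysine. On day 4 test compound was added in HEPES/1× HBSS buffer, pH 7.4. On day 5, Bright-Glo luminescence was read after 15–20 min at room temperature (RLU). Carbachol served as reference agonist.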

[4] = system: M4; details: humans; cited from earlier work
[5] = system: M4; details: rhesus monkeys; cited from earlier work

Structure (SMILES) | Kb [1] [nM] | LogαACh (logarithm of the binding cooperativity factor between M4-PAMs and ACh) [1] | LogβACh (logarithm of the activation cooperativity factors between ACh and M4-PAMs) [2] | LogαβACh (logarithm of the operational functional cooperativity factors between ACh and M4-PAMs) [2] | Logτ (logarithm of the operational efficacy parameter of M4-PAMs as allosteric agonists) [2] | selectivity over other muscarinic acetylcholine receptor subtypes [3] | peak striatal SUV [4] | peak striatal SUV [5]
Cc1ccc(-c2cnn(CC3CCCC3)c2)c(-c2ccc3c(c2)C(=O)N(C)C3)n1 [Compound 10, 6-(3-(1-(cyclopentylmethyl)-1H-pyrazol-4-yl)-6-methylpyridin-2-yl)-2-methylisoindolin-1-one] | 316 | 1.6 ± 0.2 | 0.4 ± 0.2 | 2.0 ± 0.2 | 0.7 ± 0.0 |  |  | 
Cc1ccc(-c2cnn(CC3CCCC3)c2)c(-c2ccc3c(c2)C(=O)NC3)n1 [Compound 11, 6-(3-(1-(cyclopentylmethyl)-1H-pyrazol-4-yl)-6-methylpyridin-2-yl)isoindolin-1-one] | 501 | 1.4 ± 0.2 | 0.5 ± 0.3 | 1.9 ± 0.2 | 0.5 ± 0.0 |  |  | 
CC1(Cn2cc(-c3ccc(C#N)nc3-c3ccc4c(c3)C(=O)N([11CH3])C4)cn2)CCCC1 [[^11C]MK-6884] |  |  |  |  |  |  | ca. 2.5 | ca. 1.2

More lines, main results first:

Kb [1] [nM] | LogαACh (logarithm of the binding cooperativity factor between M4-PAMs and ACh) [1] | LogβACh (logarithm of the activation cooperativity factors between ACh and M4-PAMs) [2] | LogαβACh (logarithm of the operational functional cooperativity factors between ACh and M4-PAMs) [2] | Logτ (logarithm of the operational efficacy parameter of M4-PAMs as allosteric agonists) [2] | selectivity over other muscarinic acetylcholine receptor subtypes [3] | Structure (SMILES) | peak striatal SUV [4] | peak striatal SUV [5]
398 | 1.7 ± 0.3 | 0.1 ± 0.3 | 1.9 ± 0.2 | 0.3 ± 0.0 |  | CN1Cc2ccc(-c3nc(C#N)ccc3-c3cnn(CC4CCCC4)c3)cc2C1=O [Compound 8, 5-(1-(cyclopentylmethyl)-1H-pyrazol-4-yl)-6-(2-methyl-3-oxoisoindolin-5-yl)picolinonitrile] |  | 
398 | 1.4 ± 0.1 | 1.1 ± 0.2 | 2.5 ± 0.1 ^f | 0.5 ± 0.0 | selective | N#Cc1ccc(-c2cnn(CC3CCCC3)c2)c(-c2ccc3c(c2)C(=O)N(CCF)C3)n1 [Compound 12, 5-(1-(cyclopentylmethyl)-1H-pyrazol-4-yl)-6-(2-(2-fluoroethyl)-3-oxoisoindolin-5-yl)picolinonitrile] |  | 
398 | 1.6 ± 0.2 | 0.8 ± 0.2 | 2.4 ± 0.2 ^f | 0.6 ± 0.0 |  | N#Cc1ccc(-c2cnn(CC3CCCC3)c2)c(-c2ccc3c(c2)C(=O)N(CCCF)C3)n1 [Compound 13, 5-(1-(cyclopentylmethyl)-1H-pyrazol-4-yl)-6-(2-(3-fluoropropyl)-3-oxoisoindolin-5-yl)picolinonitrile] |  | 
